NF-kB expr up – raises NF-kB expression in human neuronal cells. fold change at 12.5 µM. AID 1239. NF-kB reporter expression; stronger effect = higher value. actives 1.6% (n = 190,000); in the data active = fold change above about 3.3
STAT1 act-1 – increases IFN-gamma driven STAT1 reporter signal. NIH 3T3 STAT1-luciferase reporter, luminescence; 100% = IFN-gamma alone, no compound. activation (% of control), % at 5.5 µM. actives 2.6% (n = 200,000);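 active = activation above the screen-wide mean activation plus 3 SD, cut at about 130% in these data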;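 note: raw ratio to IFN-gamma control signal so 100% means no change and 0% no light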
APP 5'UTR act – APP 5'UTR luciferase reporter activation | SH-SY5Y APP 5'UTR luciferase reporter, luminescence; zero percent = DMSO vehicle wells | activation, % at 2 µM | actives 1% (n = 190,000) | AID 1276;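 active = activation above a set limit, based on mean plus 3 SD of controls, cut at about 140% in these data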
STAT3 act-1 – STAT3 signaling activation; activation (% of control), % at 5.6 µM; actives 0.91% (n = 190,000); U3A cells, IL-6 STAT3-luciferase reporter, luminescence; 100% = signal with IL-6 EC80 alone; AID 871;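 active = activation above the screen-wide mean of compound activation plus 3 SD, cut at about 130% in these data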;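 note: 0% = background luminescence of wells with medium and substrate only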
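Material: STAT1-lacking human U3A cells, STAT3 luciferase reporter | Benchmarks: IL-6-only wells as 100% reference | Probe or stimulus: IL-6 (33 ng/mL) | Timing: Compound 1 h, then IL-6 6 h at 37 °C | Detection: Luminescence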
STAT1 inh – STAT1 signaling inhibition. NIH 3T3 STAT1-luciferase reporter, IFN-gamma, luminescence. inhibition, % at 5.5 µM. actives 0.35% (n = 200,000);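 active = inhibition above a set limit, the mean inhibition across all tested compounds plus 3 SD, cut at about 34% in these data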;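 note: 0% = IFN-gamma with DMSO and 100% = IFN-gamma with 300 µM nifuroxazide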
STAT3 blocker – reduces IL-6 driven STAT3 reporter signal | U3A cells, IL-6 STAT3-luciferase reporter, luminescence; host cell line lacks STAT1 | inhibition, % at 5.5 µM | actives 0.89% (n = 190,000) | AID 862;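 active = inhibition above the mean inhibition across all screened compounds plus 3 SD, cut at about 44% in these data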;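 note: 0% = DMSO only wells and 100% = 100 µM nifuroxazide control wells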
STAT3 act-2 – STAT3 activation, confirmation assay. shares compounds with STAT3 act-1. U3A STAT3-luciferase reporter, IL-6 potentiation, luminescence; U3A cells lack STAT1; 100 means same as IL-6 alone. potentiation (% of control), % at 5.7 µM. actives 64% (n = 1,200). AID 1267;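 active = percent activation of the STAT3 luciferase reporter above a set limit taken from the earlier primary screen, cut at about 130% in these data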;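 note: 0% = background signal of medium plus substrate and 100% = median of IL-6 with DMSO wells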
NFkB act STAT3ct – counter-screen for STAT3 activators: NF-kappaB activation. shares compounds with STAT3 act-1. human cells, NF-kappaB reporter activation. activation (% of control), % at 5.7 µM. actives 11% (n = 1,200); in the data active = activation above about 120%;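 note: reporter induced by TNF-alpha stimulation; 100% = median of stimulated DMSO wells and 0% = no signal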
STAT1 act-2 – activates STAT1, counter-screen to STAT3 activators; shares compounds with STAT3 act-1; NIH 3T3 STAT1-luciferase reporter, IFN-gamma, luminescence; activation (% of control), % at 5.7 µM; actives 13% (n = 1,200);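 active = activation above the solvent-only control well mean plus 3 SD, set per screening run, cut at about 120% in these data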;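 note: 100% = IFN-gamma with DMSO median signal so 100% means no change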
Active calls of the source: *; nt = no result shown. A selection: hits, their analogues and other compounds. The true share with any hit is near 5.1%.

SMILES | NF-kB expr up | STAT1 act-1 | APP 5'UTR act | STAT3 act-1 | STAT1 inh | STAT3 blocker | STAT3 act-2 | NFkB act STAT3ct | STAT1 act-2
COc1ccc(C2C(=O)N(C3CCCCC3)CC(=O)N2CC2COc3ccccc3O2)cc1 (stereo not drawn) | 0.95 | 108.3 | 8.6 | 100.8 | -9.3 | 3.9 | nt | nt | nt
COC(=O)C(NC=O)C(O)(Cc1ccccc1)C(F)(F)F (stereo not drawn) | 1.63 | 97.9 | -0.5 | 158.2* | 2.3 | -63.3 | 151.6* | 106.2 | 101.3
CCOC(=O)C1=C(Cc2ccc(Cl)cc2)C(=O)c2ccccc2C1=O | 1.43 | 95.7 | -20.0 | 85.1 | 4.7 | 23.5 | nt | nt | nt
Oc1c(Cl)cc(Cl)cc1C1=NNC(c2ccc(Cl)cc2)C1 (stereo not drawn) | 1.01 | 100.3 | 47.8 | 152.0* | -1.1 | -40.5 | 147.1* | 106.7 | 98.0
CCC1=Nc2cc(C(=O)NCc3ccco3)ccc2Sc2ccc(C)cc21 | 2.71 | 96.0 | -94.2 | 144.9* | 4.5 | -57.9 | 120.0 | 154.3* | 118.3
COc1ccc(N2CCN(C(=O)CSc3nnc4n3C(C)(C)Cc3ccccc3-4)CC2)cc1 | 0.48 | 97.6 | -11.6 | 94.7 | 2.6 | 10.7 | nt | nt | nt
CC(=O)c1cnc2c(-c3ccc(Cl)cc3)c(C)nn2c1C | 1.33 | 102.1 | 6.7 | 88.5 | -3.4 | 15.8 | nt | nt | nt
O=C(O)C1CC=CCC1C(=O)Nc1ccc(S(=O)(=O)N2CCCc3ccccc32)cc1 (stereo not drawn) | 1.63 | 103.2 | 3.3 | 162.0* | -3.5 | -70.0 | 146.1* | 106.4 | 106.7
Nc1ccc2c(c1)COc1ccccc1O2 | 1.56 | 111.4 | 23.5 | 95.9 | -10.6 | 9.2 | nt | nt | nt
O=c1cc(O)nc(SCc2ccccc2)n1-c1ccc(Cl)cc1 | 0.96 | 99.8 | 11.2 | 102.6 | -3.1 | 1.6 | nt | nt | nt
N/C(=N\OC(=O)CCCOc1ccc(Cl)cc1Cl)c1ccncc1 | 1.08 | 104.0 | -1.1 | 97.5 | -7.4 | 7.8 | nt | nt | nt
CCc1ccc2nc(N3C(=O)c4oc5ccccc5c(=O)c4C3c3ccc(OC)c(OC)c3)sc2c1 (stereo not drawn) | 1.02 | 101.3 | 12.0 | 93.2 | -1.5 | 10.7 | nt | nt | nt
N#CC1=C(N)Oc2c(ccc3ccccc23)C1c1ccsc1 (stereo not drawn) | 1.54 | 116.8 | 57.0 | 137.8* | -18.9 | -46.6 | 106.5 | 114.6 | 110.0
O=[N+]([O-])c1cc(/C=N/NC(=S)Nc2ccccc2Cl)ccc1Cl | 1.55 | 113.6 | -1.9 | 99.9 | -16.9 | 3.8 | nt | nt | nt
CCOC(=O)Nc1ccc2c(c1)nc(CN1CCCCC1)n2C | 0.99 | 103.2 | -2.8 | 94.7 | -4.8 | 13.8 | nt | nt | nt
COc1ccc(N2CCN(c3cc(C)c4ccccc4n3)CC2)cc1 | 1 | 90.0 | 8.7 | 80.1 | 11.1 | 25.1 | nt | nt | nt
COc1cc(-c2csc(N3CCOCC3)n2)cc(OC)c1OC | 1.14 | 105.1 | 0.7 | 102.7 | -5.7 | 4.6 | nt | nt | nt
CC(C)c1ccc(NC(=O)Cn2cccc2C2=NC(c3ccccc3)CO2)cc1 (stereo not drawn) | 0.94 | 94.9 | -10.8 | 103.5 | 5.7 | -6.9 | nt | nt | nt
CCOC(=O)c1cnn(-c2ncnc3sc4c(c23)CCC4)c1N | 1.17 | 94.4 | 18.5 | 148.3* | 6.1 | -48.2 | 149.4* | 102.8 | 99.3
Cn1c(=O)c2c(nc(N3CCCC3)n2CC(O)CO)n(C)c1=O (stereo not drawn) | 1.13 | 105.2 | -6.8 | 141.3* | -5.7 | -41.8 | 103.9 | 110.7 | 105.2
NC(=O)c1ccccc1NC(=O)/C=C/C(=O)O | 2.67 | 96.7 | 13.6 | 97.4 | 3.6 | 10.3 | nt | nt | nt
c1ccc(-c2nnc(CN3CCCc4ccccc43)o2)cc1 | 1.25 | 100.6 | 4.5 | 144.8* | -0.7 | -49.4 | 124.1 | 105.2 | 101.8
CCOc1ccc(C(=O)c2cc([N+](=O)[O-])ccc2N2CCOCC2)cc1 | 3.62* | 122.5 | -94.1 | 166.0* | -25.4 | -68.4 | 127.1 | 164.8* | 131.6*
O=P1(O)C=C(c2ccccc2)OC(c2ccccc2)=C1 | 1.61 | 105.7 | 63.2 | 136.0* | -7.3 | -35.1 | 145.1* | 118.1 | 127.1*
COCCNC(=O)C(=O)NNC(=O)COc1ccc(OC)cc1 | 1.17 | 100.7 | 20.5 | 102.2 | -2.4 | 2.0 | nt | nt | nt
SMILES | NF-kB expr up | STAT1 act-1 | APP 5'UTR act | STAT3 act-1 | STAT1 inh | STAT3 blocker | STAT3 act-2 | NFkB act STAT3ct | STAT1 act-2
COc1cc(NC2c3ncccc3C(=O)N2Cc2ccco2)cc(OC)c1OC (stereo not drawn) | 1.26 | 96.0 | 3.1 | 91.5 | 3.1 | 11.7 | nt | nt | nt
c1ccc2c(c1)ncc1cccn12 | 0.96 | 102.3 | 10.3 | 143.3* | -2.6 | -46.1 | 138.1* | 98.4 | 89.7
Oc1ccc(Br)cc1-c1cc(-c2ccco2)[nH]n1 | 2 | 100.6 | 14.2 | 136.2* | -0.7 | -35.3 | 127.7 | 107.0 | 116.0
CCC(=O)Nc1ccc2c(c1)C(=O)N(C)C2=O | 1.11 | 99.1 | 15.1 | 89.6 | 1.0 | 9.9 | nt | nt | nt
COCCn1c(SCc2nc3ccccc3s2)nc2ccccc21 | 1.28 | 127.1 | 70.7 | 147.2* | -29.8 | -47.0 | 145.9* | 122.5* | 140.1*
CCc1ccc(NC(=S)Nc2ccc(S(=O)(=O)Nc3ncccn3)cc2)cc1 | 1.43 | 95.9 | -0.3 | 98.2 | 3.1 | 6.6 | nt | nt | nt
CCOC(=O)c1sc(NC(=O)c2cc(-c3ccc(C)cc3)nc3ccccc23)c(C#N)c1C | 0.5 | 106.0 | 7.2 | 106.0 | -6.6 | -0.7 | nt | nt | nt
CCOc1ccc(S(=O)(=O)NCc2ccccn2)cc1 | 0.96 | 100.1 | 27.5 | 97.2 | -0.1 | 9.1 | nt | nt | nt
c1ccc2c(-c3nnc(SCc4cn5ccccc5n4)o3)c[nH]c2c1 | 1.41 | 98.5 | 53.3 | 90.6 | 1.7 | 11.6 | nt | nt | nt
O=C(C1CCCO1)N1CCN(c2c3c(nc4cc(-c5ccc(F)cc5)nn24)CCC3)CC1 (stereo not drawn) | 0.44 | 98.6 | 22.0 | 136.5* | 1.6 | -31.2 | 120.4 | 106.7 | 94.5
Cc1cccc(C2c3[nH]c4ccccc4c3CCN2C(=O)Cc2n[nH]c(C)n2)n1 (stereo not drawn) | 0.92 | 91.4 | 13.6 | 137.0* | 7.4 | -34.7 | 138.6* | 100.0 | 93.5
CC(=O)Nc1cccc(N/C=C(\C=O)c2nc3ccccc3o2)c1 | 0.74 | 109.1 | 46.1 | 170.5* | -10.3 | -73.5 | 176.2* | 114.7 | 112.3
COc1ccc(S(=O)(=O)Nc2c(C(=O)O)[nH]c3ccccc23)c(OC)c1 | 0.95 | 97.2 | -2.5 | 165.9* | 3.0 | -73.4 | 159.4* | 104.7 | 99.5
COc1cc(NC(=O)c2noc3c2CCC3)c(OC)cc1Cl | 0.95 | 93.7 | -3.2 | 145.8* | 8.1 | -50.4 | 156.8* | 100.5 | 101.5
COC(=O)c1ccccc1NC(=O)c1ccnn1C | 1.24 | 107.7 | -7.6 | 87.2 | -10.4 | 19.4 | nt | nt | nt
